Results reported in PMC4294696 (Bioorganic & medicinal chemistry letters, 2014).
“Also recorded” adds a separate entry of the source.

Key:
5-HT1AR [1] = biological target: T1, 5-HT1AR (Homo sapiens, UniProt P08908); assay: 5-HT1AR competition binding with [3H]8-OH-DPAT
T1 sequence (P08908 1-422): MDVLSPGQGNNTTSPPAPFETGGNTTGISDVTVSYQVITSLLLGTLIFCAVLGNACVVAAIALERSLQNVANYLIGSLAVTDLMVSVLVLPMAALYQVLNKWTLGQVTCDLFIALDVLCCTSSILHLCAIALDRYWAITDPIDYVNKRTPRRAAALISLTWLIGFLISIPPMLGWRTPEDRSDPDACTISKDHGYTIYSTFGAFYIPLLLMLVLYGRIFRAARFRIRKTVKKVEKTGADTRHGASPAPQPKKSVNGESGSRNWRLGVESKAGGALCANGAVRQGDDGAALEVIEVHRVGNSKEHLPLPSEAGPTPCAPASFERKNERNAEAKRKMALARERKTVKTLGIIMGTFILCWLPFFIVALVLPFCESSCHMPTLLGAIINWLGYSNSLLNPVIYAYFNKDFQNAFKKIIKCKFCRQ

α-1AR = α-1AR competition binding with [3H]-7-methoxyprazosin; details: for selectivity for 5-HT1AR over α-1AR: ratio of Ki values
5-HT1AR [2] = biological target: T1, 5-HT1AR; assay: Agonist-stimulated [35S]GTPγS binding in CHO-h5-HT1A cell membranes; type: biochemical
How it was run: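 Membranes from CHO cells stably expressing human 5-HT1AR were used. [35S]GTPγS was added at 0.1 nM and incubation continued for 60 min at room temperature. The reaction was stopped by rapid filtration through GF/B filters, followed by three washes with ice-cold 20 mM HEPES, pH 7.4. Bound radioactivity was counted by liquid scintillation. The response was taken as binding above basal.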

| Compound | 5-HT1AR binding affinity (in words) (5-HT1AR [1]) | selectivity for 5-HT1AR over α-1AR (α-1AR) | selectivity for 5-HT1AR over α-1AR (in words) (α-1AR) | agonist profile as measured by GTPγS binding (in words) (5-HT1AR [2]) |
| --- | --- | --- | --- | --- |
| COc1ccccc1N1CCN(CCCCn2ncc(=O)n(C)c2=O)CC1 [Compound 8] | nanomolar affinity |  |  |  |
| COc1ccc(N2CCN(CCCCn3ncc(=O)n(C)c3=O)CC2)cc1 [Compound 10] | sharp decrease in affinity |  |  |  |
| COc1ccc(N2CCN(CCCCn3ncc(=O)n(C)c3=O)CC2)c(OC)c1 [Compound 11] | sharp decrease in affinity |  |  |  |
| CCOc1ccccc1N1CCN(CCCCn2ncc(=O)n(C)c2=O)CC1 [Compound 12] | nanomolar affinity |  |  |  |
| Cn1c(=O)cnn(CCCCN2CCN(c3ccccc3OCCCF)CC2)c1=O [Compound 14] | nanomolar affinity |  |  |  |
| CSc1ccccc1N1CCN(CCCCn2ncc(=O)n(C)c2=O)CC1 [Compound 17] | nanomolar affinity |  |  |  |
| Cn1c(=O)cnn(CCCCN2CCN(c3ccc(I)cc3)CC2)c1=O [Compound 19] | sharp decrease in affinity |  |  |  |
| Cn1c(=O)cnn(CCCCN2CCN(c3ccccc3C#N)CC2)c1=O [Compound 20] | nanomolar affinity |  |  |  |
| Cn1c(=O)cnn(CCCCN2CCN(c3c(Br)cccc3C#N)CC2)c1=O [Compound 23] | sharp decrease in affinity |  |  |  |
| Cn1c(=O)cnn(CCCCN2CCN(c3ccccc3O)CC2)c1=O [Compound 24] | nanomolar affinity | > 10,000 times |  |  |
| Cn1c(=O)cnn(CCCCN2CCN(c3cccc(O)c3)CC2)c1=O [Compound 25] | nanomolar affinity; also recorded: high affinity |  | excellent selectivity |  |
| Cn1c(=O)cnn(CCCCN2CCN(c3ccccn3)CC2)c1=O [Compound 27, 4-Methyl-2-(4-(4-(pyridin-2-yl)piperazin-1-yl)butyl)-1,2,4-triazine-3,5(2H,4H)-dione] | high affinity |  | excellent selectivity |  |
| Cn1c(=O)cnn(CCCCN2CCN(c3ncccc3F)CC2)c1=O [Compound 29] | high affinity |  | excellent selectivity |  |
| Cn1c(=O)cnn(CCCCN2CCN(c3ccccc3S)CC2)c1=O [Compound 31] | nanomolar affinity | > 10000 times |  |  |
| Cn1c(=O)cnn(CCCCN2CCN(c3cccc(F)n3)CC2)c1=O [Compound 32] | high affinity; also recorded: nanomolar affinity |  | excellent selectivity; also recorded: higher selectivity to 5-HT1AR over α-1AR in comparison to CUMI-101 | robust agonist profile |
| Cn1c(=O)cnn(CCCCN2CCN(c3cccc(Br)n3)CC2)c1=O [Compound 33] | high affinity |  | excellent selectivity |  |
| COc1ccccc1N1CCN(CCCCCn2ncc(=O)n(C)c2=O)CC1 [Compound 38] | did not see considerable improvement |  |  |  |
| COc1ccc2cccc(N3CCN(CCCCCn4ncc(=O)n(C)c4=O)CC3)c2c1 [Compound 42] | did not see considerable improvement |  |  |  |
